Measured values published in ChEMBL document CHEMBL1152300, “Ligand specificity of constitutive androstane receptor as probed by induced-fit docking and mutagenesis” (J Med Chem, 2008).

Legend:
[1] = biological target: Nuclear receptor subfamily 1 group I member 3 (Mus musculus, UniProt O35627, N175A); experiment: Decrease in mouse CAR N175A mutant activation expressed in HEK293 cells at 10 uM by mammalian one-hybrid assay; type: cell-based; settings: read-out: Activity
Method in brief: (§1)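 GAL4-DBD fused to mouse CAR LBD (residues 118-358), wild-type or point mutant, cotransfected with UASx4-tk-luc reporter and pCMVβ into HEK293 cells. Cells were exposed to final 1 µM, 2 µM or 10 µM test chemical, or 0.1% v/v DMSO, for 24 h after transfection. Luciferase was normalized to β-galactosidase and set against empty GAL4 vector (=1.0). Mean ± standard deviation, three independent experiments.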

[2] = biological target: T1, Nuclear receptor subfamily 1 group I member 3 (Mus musculus, UniProt O35627, L212A); experiment: Effect on nuclear co-repressor receptor binding to mouse CAR L212A mutant […] at 10 uM by yeast two-hybrid assay; type: cell-based; settings: read-out: Activity
T1 sequence (O35627 whole entry L212A, the tested form may be a part): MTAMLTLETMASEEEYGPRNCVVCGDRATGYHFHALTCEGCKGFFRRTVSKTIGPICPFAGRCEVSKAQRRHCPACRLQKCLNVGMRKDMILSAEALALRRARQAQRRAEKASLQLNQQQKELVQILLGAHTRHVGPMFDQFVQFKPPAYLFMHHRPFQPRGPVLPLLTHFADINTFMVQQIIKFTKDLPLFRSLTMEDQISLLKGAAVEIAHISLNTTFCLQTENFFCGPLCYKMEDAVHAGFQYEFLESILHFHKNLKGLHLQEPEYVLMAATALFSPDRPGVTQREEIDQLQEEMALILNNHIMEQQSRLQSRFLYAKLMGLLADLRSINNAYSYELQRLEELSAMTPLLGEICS
Method in brief: (§2)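 Yeast two-hybrid: yeast expressing wild-type or mutant mouse CAR LBD plus SRC-1 or NCoR, selected on SD medium lacking Leu and Trp. Pooled colonies treated with DMSO or test chemical for 3.5 h. β-Galactosidase normalized to cell density. SRC-1 reference: wild-type + DMSO = 100. NCoR reference: 10 µM androstenol = 100. Mean ± SD, two independent determinations, each in triplicate.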

[3] = biological target: T2, Nuclear receptor subfamily 1 group I member 3 (Mus musculus, UniProt O35627, F171A); settings: HEK293, mouse
T2 sequence (O35627 whole entry F171A): as the sequence (O35627 whole entry L212A, the tested form may be a part) above, with F171A, A212L counted along it

[4] = biological target: T3, mouse CAR (NR1I3), wild type (Mus musculus, UniProt O35627); experiment: Activation of wild type mouse CAR expressed in HEK293 cells at 1 uM by mammalian one-hybrid assay; type: cell-based; settings: HEK293 cells expressing wild type mouse CAR, read-out: FC
T3 sequence (O35627 whole entry): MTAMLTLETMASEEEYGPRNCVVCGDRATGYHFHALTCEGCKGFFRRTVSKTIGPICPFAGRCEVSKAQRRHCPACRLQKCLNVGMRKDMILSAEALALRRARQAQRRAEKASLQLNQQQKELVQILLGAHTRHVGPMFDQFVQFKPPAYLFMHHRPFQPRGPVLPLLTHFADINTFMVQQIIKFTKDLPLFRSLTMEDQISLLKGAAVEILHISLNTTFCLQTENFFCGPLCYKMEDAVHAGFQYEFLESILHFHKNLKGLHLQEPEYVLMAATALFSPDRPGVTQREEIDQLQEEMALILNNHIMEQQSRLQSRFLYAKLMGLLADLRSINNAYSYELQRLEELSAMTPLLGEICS
Method in brief: (§3)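 GAL4 DBD fused to mouse CAR LBD (residues 118-358), wild type or point mutant, cotransfected with UASx4-tk-luc reporter and pCMVβ into HEK293 cells. Cells cultured with DMSO (0.1% v/v) or compound (final 1, 2 or 10 µM). Lysed 24 h post-transfection. Luciferase normalized to β-galactosidase, expressed relative to empty GAL4 vector (=1.0). Mean ± SD, three independent experiments.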

[5] = biological target: Nuclear receptor subfamily 1 group I member 3 (Mus musculus, UniProt O35627, H213A); experiment: Activation of mouse CAR H213A mutant expressed in HEK293 cells at 1 uM by mammalian one-hybrid assay; type: cell-based; settings: hek293, 1 µM; method in brief: as §3
Nuclear receptor subfamily 1 group I member 3 (Mus musculus, UniProt O35627, H213A), sequence (O35627 whole entry H213A): as the sequence (O35627 whole entry L212A, the tested form may be a part) above, with A212L, H213A counted along it

[6] = biological target: Nuclear receptor subfamily 1 group I member 3 (Mus musculus, UniProt O35627, I252L); experiment: Enhancement of steroid receptor coactivator 1 binding to mouse CAR I252L mutant […] at 1 uM by yeast two-hybrid assay; type: cell-based
Nuclear receptor subfamily 1 group I member 3 (Mus musculus, UniProt O35627, I252L), sequence (O35627 whole entry I252L, the tested form may be a part): as the sequence (O35627 whole entry L212A, the tested form may be a part) above, with A212L, I252L counted along it
Method in brief: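 Yeast two-hybrid assay. Yeast co-expressing wild-type or mutant mouse CAR LBD and the SRC-1 partner were selected on SD plates lacking leucine and tryptophan. Random colonies were pooled and amplified, then treated with DMSO or test chemical for 3.5 h. β-galactosidase activity was normalized to cell density and set relative to wild-type mCAR + SRC-1 with DMSO (=100). Mean ± standard deviation of two determinations, each in triplicate.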

[7] = biological target: T4, Nuclear receptor subfamily 1 group I member 3 (Mus musculus, UniProt O35627, T350A); experiment: Effect on nuclear co-repressor receptor binding to mouse CAR T350A mutant […] at 1 uM by yeast two-hybrid assay; type: cell-based; settings: read-out: Activity
T4 sequence (O35627 whole entry T350A, the tested form may be a part): as the sequence (O35627 whole entry L212A, the tested form may be a part) above, with A212L, T350A counted along it
Method in brief: (§4)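 Yeast expressing wild-type or mutant mouse CAR LBD plus NCoR, selected on SD plates lacking leucine and tryptophan. Pooled colonies treated with DMSO or compound for 3.5 h. β-Galactosidase activity normalized to cell density. Reference is 10 µM androstenol (=100). Mean ± SD of two independent determinations, each in triplicate.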

[8] = biological target: T2, Nuclear receptor subfamily 1 group I member 3; experiment: Effect on steroid receptor co-activator 1 binding to mouse CAR F171A mutant […] at 1 uM by yeast two-hybrid assay; type: cell-based; settings: read-out: Activity
Method in brief: as §4, with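 “SRC-1,” for “NCoR,”, “wild-type CAR + SRC-1 with DMSO” for “10 µM androstenol”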

[9] = biological target: T5, Nuclear receptor subfamily 1 group I member 3 (Mus musculus, UniProt O35627, Y336A); settings: HEK293, mouse
T5 sequence (O35627 whole entry Y336A): as the sequence (O35627 whole entry L212A, the tested form may be a part) above, with A212L, Y336A counted along it

[10] = biological target: T2, Nuclear receptor subfamily 1 group I member 3; experiment: Decrease in nuclear co-repressor receptor binding to mouse CAR F171A mutant […] at 10 uM by yeast two-hybrid assay; type: cell-based; settings: read-out: Activity; method in brief: as §4
[11] = biological target: Nuclear receptor subfamily 1 group I member 3 (Mus musculus, UniProt O35627, L353A); experiment: Decrease in nuclear co-repressor receptor binding to mouse CAR L353A mutant […] at 2 uM by yeast two-hybrid assay; type: cell-based; settings: read-out: Activity; method in brief: as §2
Nuclear receptor subfamily 1 group I member 3 (Mus musculus, UniProt O35627, L353A), sequence (O35627 whole entry L353A): as the sequence (O35627 whole entry L212A, the tested form may be a part) above, with A212L, L353A counted along it

[12] = biological target: Nuclear receptor subfamily 1 group I member 3 (Mus musculus, UniProt O35627, T350M); experiment: Effect on steroid receptor coactivator 1 binding to mouse CAR T350M mutant […] at 2 uM by yeast two-hybrid assay; type: cell-based; settings: read-out: Activity; method in brief: as §2
Nuclear receptor subfamily 1 group I member 3 (Mus musculus, UniProt O35627, T350M), sequence (O35627 whole entry T350M): as the sequence (O35627 whole entry L212A, the tested form may be a part) above, with A212L, T350M counted along it

[13] = biological target: T6, Nuclear receptor subfamily 1 group I member 3 (Mus musculus, UniProt O35627, F171L); experiment: Enhancement of nuclear co-repressor receptor binding to mouse CAR F171L mutant […] at 2 uM by yeast two-hybrid assay; type: cell-based; method in brief: as §2
T6 sequence (O35627 whole entry F171L): as the sequence (O35627 whole entry L212A, the tested form may be a part) above, with F171L, A212L counted along it

[14] = biological target: T1, Nuclear receptor subfamily 1 group I member 3; experiment: Activation of mouse CAR L212A mutant expressed in HEK293 cells at 2 uM by mammalian one-hybrid assay; type: cell-based; settings: hek293, 2 µM; method in brief: as §1
[15] = biological target: T4, Nuclear receptor subfamily 1 group I member 3; experiment: Decrease in nuclear co-repressor receptor binding to mouse CAR T350A mutant […] at 2 uM by yeast two-hybrid assay; type: cell-based; settings: read-out: Activity; method in brief: as §2
[16] = biological target: T6, Nuclear receptor subfamily 1 group I member 3; experiment: Decrease in mouse CAR F171L mutant activation expressed in HEK293 cells at 2 uM by mammalian one-hybrid assay; type: cell-based; settings: read-out: Activity; method in brief: as §1
[17] = biological target: T4, Nuclear receptor subfamily 1 group I member 3; experiment: Decrease in steroid receptor coactivator 1 binding to mouse CAR T350A mutant […] at 2 uM by yeast two-hybrid assay; type: cell-based; settings: read-out: Activity; method in brief: as §2
[18] = biological target: T5, Nuclear receptor subfamily 1 group I member 3; experiment: Activation of mouse CAR Y336A mutant expressed in HEK293 cells at 10 uM by mammalian one-hybrid assay; type: cell-based; settings: hek293, 10 µM; method in brief: as §3

Nuclear receptor subfamily 1 group I member 3 (Mus musculus, UniProt O35627, N175A), sequence (O35627 whole entry N175A, the tested form may be a part): as the sequence (O35627 whole entry L212A, the tested form may be a part) above, with N175A, A212L counted along it

In the case of `COc1ccc(C(=O)CCCc2ccccc2)cc1`, the inhibition at 10 µM [1] is reported as less than 50% and the activity at 10 µM [2] is reported as less than 50%.
With `COc1ccccc1CC(CC(=O)Cc1ccccc1)OC` (stereo not given) the activity at 10 µM [3] was less than 50%, the inhibition at 10 µM [1] was 50% and the fold induction at 1 µM [4] was 2.
With `Clc1cnc(Oc2ccc(Oc3ncc(Cl)cc3Cl)cc2)c(Cl)c1` the Activity [5] was 50%, the Activity [6] was “>= 50%” and the activity at 1 µM [7] was less than 50%. The activity at 1 µM [8] was less than 50% and the fold induction at 1 µM [4] was 2.
For `C[C@]12CC[C@@H](O)C[C@@H]1CC[C@@H]1[C@@H]2CC[C@]2(C)C=CC[C@@H]12` [ANDROSTENOL], the activity at 10 µM [9] was less than 50% and the inhibition at 10 µM [10] was no less than 50%.
For `Clc1ccccc1C(c1ccccc1)(c1ccccc1)n1ccnc1` [CLOTRIMAZOLE], the inhibition at 2 µM [11] was no less than 50%, the activity at 2 µM [12] was less than 50% and the Activity [13] was greater than 150%. It also gave an Activity [14] of less than 50%, an inhibition at 2 µM [15] of no less than 50% and an inhibition at 2 µM [16] of 50%. It also gave an inhibition at 2 µM [17] of no less than 50%.
Molecule `COc1ccc(C(c2ccc(OC)cc2)C(Cl)(Cl)Cl)cc1` [METHOXYCHLOR] has an Activity [18] of less than 50%.
